Publication PMC9202693 (The Journal of General Physiology, 2022)
“Also recorded” adds a separate entry of the source. Read-outs that look alike come from different tables or passages of the source. Positions of bridges follow the written chain, without caps; N, C: chain ends. Residues, ends and D or L forms follow the SMILES beside them. No end group written: not given here.

What was measured:
[1] = tested on: hHV1; assay: Selectivity, patch-clamp, hHV1 in CHO cells; type: cell-based, human; settings: 150 nM Cm28, 8–20 pulses (2–5 min), n ≥ 3
Procedure, shortened: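 Whole-cell proton current measured with a 1.0-s ramp to +100 mV from Vh −60 mV every 15 s. Bath (mM): 60 Na L-aspartate, 80 MES, 5.5 glucose, 6 MgCl2, pH 7.4. Pipette (mM): 90 Na L-aspartate, 80 MES, 6 MgCl2, 3.3 glucose, pH 6.17. Remaining current fraction (peak I/I0) taken at 150 nM after 8–20 pulses; mean ± SEM, n ≥ 3.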

[2] = target: T1, KV1.3 (Homo sapiens, UniProt P22001); assay: Binding kinetics of Cm28 block of KV1.3; type: cell-based
T1 sequence (P22001 whole entry): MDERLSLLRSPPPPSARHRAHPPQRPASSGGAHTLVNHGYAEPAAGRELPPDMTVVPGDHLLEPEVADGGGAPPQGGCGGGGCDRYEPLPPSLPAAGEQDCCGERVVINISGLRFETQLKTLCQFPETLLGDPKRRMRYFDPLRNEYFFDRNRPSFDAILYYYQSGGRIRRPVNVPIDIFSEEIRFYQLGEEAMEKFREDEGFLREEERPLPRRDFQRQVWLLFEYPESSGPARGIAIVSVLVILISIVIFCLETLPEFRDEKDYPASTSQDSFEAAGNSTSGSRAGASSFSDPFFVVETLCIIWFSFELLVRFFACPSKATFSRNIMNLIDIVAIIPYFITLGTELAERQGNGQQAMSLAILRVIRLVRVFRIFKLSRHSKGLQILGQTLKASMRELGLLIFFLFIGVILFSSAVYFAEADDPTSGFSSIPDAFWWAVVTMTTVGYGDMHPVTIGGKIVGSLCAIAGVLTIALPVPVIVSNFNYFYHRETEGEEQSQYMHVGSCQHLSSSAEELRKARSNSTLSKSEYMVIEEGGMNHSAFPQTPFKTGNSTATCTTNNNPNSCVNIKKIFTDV
Procedure, shortened: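 Activated human peripheral T lymphocytes (PHA-stimulated PBMCs) recorded by whole-cell voltage clamp in normal Na+-based bath, pH 7.35. 15-ms pulses to +50 mV from Vh −120 mV every 15 s. Wash-in and wash-out time courses of normalized peak current fitted with single exponentials. 1/τon and 1/τoff versus toxin concentration fitted by linear regression to give kon and koff, assuming simple bimolecular binding.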

[3] = tested on: CD4^+ TEM lymphocytes; assay: LDH cytotoxicity assay; type: cell-based, human; settings: for cytotoxicity (LDH): 24 h culture, 1.5 μM Cm28 or 50 nM rMgTx, quiescent or TCR-activated cells, three independent experiments
Procedure, shortened: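 CD4+ TEM cells, unstimulated or anti-CD3-stimulated, were cultured 24 h with or without test peptide. Medium samples were mixed with LDH reaction substrate for 30 min in the dark, then stop solution was added. Activity was taken as A490 minus A680, and percent cytotoxicity was calculated against controls. Spontaneous and maximum controls were sterile water and lysis buffer (45 min, 37°C). Positive control: 50 mM NaN3. Three donors, two technical repeats, mean ± SEM.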

[4] = tested on: hKV1.5; assay: Selectivity, patch-clamp, hKV1.5 in CHO cells; type: cell-based, human; settings: 150 nM Cm28, 8–20 pulses (2–5 min), n ≥ 3
Procedure, shortened: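 Whole-cell KV1.5 currents recorded in normal bath (mM): 145 NaCl, 5 KCl, 2.5 CaCl2, 1 MgCl2, 5.5 glucose, 10 HEPES, pH 7.35. Remaining current fraction calculated as the ratio of peak currents with and without 150 nM test compound after 8–20 repeated depolarizing pulses (2–5 min). Reported as mean ± SEM, n ≥ 3.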

[5] = target: T2, KV1.2 (Homo sapiens, UniProt P16389); assay: Binding kinetics of Cm28 block of KV1.2; type: cell-based
T2 sequence (P16389 whole entry): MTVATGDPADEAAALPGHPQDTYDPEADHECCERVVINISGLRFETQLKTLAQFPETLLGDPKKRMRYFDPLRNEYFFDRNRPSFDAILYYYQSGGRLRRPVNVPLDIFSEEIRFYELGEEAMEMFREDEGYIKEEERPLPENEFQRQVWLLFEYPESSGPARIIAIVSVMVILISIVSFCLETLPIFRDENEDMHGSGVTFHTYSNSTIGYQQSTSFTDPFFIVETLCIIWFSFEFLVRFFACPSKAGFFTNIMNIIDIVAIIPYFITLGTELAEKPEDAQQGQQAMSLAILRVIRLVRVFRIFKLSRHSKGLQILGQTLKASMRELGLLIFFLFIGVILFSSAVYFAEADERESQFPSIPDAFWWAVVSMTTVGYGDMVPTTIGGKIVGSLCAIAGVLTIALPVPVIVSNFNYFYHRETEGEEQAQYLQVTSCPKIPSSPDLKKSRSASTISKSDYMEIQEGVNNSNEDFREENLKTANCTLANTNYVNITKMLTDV
Procedure, shortened: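 KV1.2 transiently transfected into CHO cells; GFP-positive cells recorded 24–36 h post-transfection by whole-cell voltage clamp. Normal bath (mM): 145 NaCl, 5 KCl, 2.5 CaCl2, 1 MgCl2, 5.5 glucose, 10 HEPES, pH 7.35. 15-ms pulses to +50 mV from Vh −120 mV every 15 s with 2 nM toxin. Normalized peak current versus time fitted single-exponentially for wash-in/wash-out (τon, τoff); kon, koff from bimolecular model.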

[6] = tested on: hNaV1.4; assay: Selectivity, patch-clamp, hNaV1.4 in human embryonic kidney 293 cells; type: cell-based; settings: 150 nM Cm28, 8–20 pulses (2–5 min), n ≥ 3
Procedure, shortened: (§1)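 Whole-cell Na+ currents evoked by 15-ms steps to 0 mV every 10 s. Normal Na+-based bath, pH 7.35. Pipette (mM): 10 NaCl, 105 CsF, 10 HEPES, 10 EGTA, pH 7.2. Remaining peak current fraction at 150 nM after 8–20 pulses (2–5 min); mean ± SEM, n ≥ 3. NaV1.4 was recorded in HEK293 cells stably expressing the channel.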

[7] = tested on: hNaV1.5; assay: Selectivity, patch-clamp, hNaV1.5 in CHO cells; type: cell-based, human; settings: 150 nM Cm28, 8–20 pulses (2–5 min), n ≥ 3
Procedure, shortened: as §1

[8] = tested on: hKV11.1 (hERG1); assay: Selectivity, patch-clamp, hKV11.1 in human embryonic kidney 293 cells; type: cell-based; settings: 150 nM Cm28, 8–20 pulses (2–5 min), n ≥ 3
Procedure, shortened: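 HEK293 cells stably expressing hKV11.1. Pipette (mM): 140 KCl, 2 MgCl2, 10 HEPES, 10 EGTA, pH 7.3. Step to +20 mV (1.25 s) from Vh −80 mV, then −40 mV (2 s), every 30 s. Peak tail current I/I0 at 150 nM after 8–20 pulses; n ≥ 3.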

[9] = tested on: hKCa3.1; assay: Selectivity, patch-clamp, hKCa3.1 in CHO cells; type: cell-based, human; settings: 150 nM Cm28, 8–20 pulses (2–5 min), n ≥ 3
Procedure, shortened: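 Whole-cell KCa3.1 currents recorded with 150-ms ramps to +50 mV from −120 mV every 10 s. Bath (mM): 145 Na L-aspartate, 5 KCl, 10 HEPES, 5.5 glucose, 2.5 CaCl2, 1 MgCl2, pH 7.4. Pipette (mM): 150 K-Asp, 5 HEPES, 8.5 CaCl2, 1.0 MgCl2, pH 7.22. Peak I/I0 at 150 nM after 8–20 pulses (2–5 min); mean ± SEM, n ≥ 3.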

[10] = tested on: IL2R expression in CD4^+ TEM lymphocytes; assay: Expression of IL2R; type: cell-based, human
Procedure, shortened: (§2)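 CD4+ TEM cells were isolated from healthy-donor PBMCs by negative magnetic selection and held at 1 × 10^6 cells/ml in RPMI 1640 with 10% FBS. They were pre-incubated 30 min with test peptide, then stimulated 24 h at 37°C on plate-bound anti-CD3 (OKT3, 1 µg/well) with toxin kept present. Cells were stained 20 min at 4°C with anti-CD25 and anti-CD154. Gating was FSC/SSC, 10,000 events. MFI was normalized to the stimulated untreated control. Duplicates, three donors.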

[11] = target: T2, KV1.2; assay: Whole-cell patch-clamp block of KV1.2 current, transiently transfected CHO cells; type: cell-based
Procedure, shortened: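 hKV1.2 was expressed transiently in CHO cells, and GFP-positive cells were recorded 24–36 h after transfection. Whole-cell currents were evoked by 15-ms pulses to +50 mV from −120 mV every 15 s at 20–25°C, with leak below 10%, using gravity perfusion. RCF was peak I/I0 at equilibrium block.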

[12] = tested on: mKCa1.1; assay: Selectivity, patch-clamp, mKCa1.1 in human embryonic kidney 293 cells; type: cell-based; settings: 150 nM Cm28, 8–20 pulses (2–5 min), n ≥ 3
Procedure, shortened: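 HEK293 cells stably expressing mKCa1.1 recorded in whole-cell mode in normal bath (145 NaCl, 5 KCl, 2.5 CaCl2, 1 MgCl2, 5.5 glucose, 10 HEPES mM, pH 7.35). Cells depolarized to +100 mV for 600 ms from Vh −100 mV. Peak I/I0 at 150 nM after 8–20 pulses (2–5 min); mean ± SEM, n ≥ 3.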

[13] = target: T2, KV1.2; assay: Voltage dependence of activation; type: cell-based; settings: KV1.2, 2 nM Cm28
Procedure, shortened: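 CHO cells were transiently transfected with GFP-tagged hKV1.2 and recorded by whole-cell clamp 24–36 h later at 20–25°C. For G-V, 300-ms steps from −70 to +80 mV in 10 mV increments were applied, with tail currents at −120 mV normalized to the maximum. For instantaneous I-V, 200-ms ramps to +50 mV were used. Pulses were given every 15 s. Traces are three-trace averages in control and at equilibrium block.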

[14] = tested on: hKV1.1; assay: Selectivity, patch-clamp, hKV1.1 in CHO cells; type: cell-based, human
Procedure, shortened: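 hKV1.1 (KCNA1, GFP-tagged vector) transiently transfected into CHO cells with Lipofectamine; GFP-positive cells recorded 24–36 h later by whole-cell voltage clamp. Normal bath (mM): 145 NaCl, 5 KCl, 2.5 CaCl2, 1 MgCl2, 5.5 glucose, 10 HEPES, pH 7.35. Remaining current fraction = peak current with/without 150 nM toxin at equilibrium block; mean ± SEM.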

[15] = tested on: CD40L expression in CD4^+ TEM lymphocytes; assay: Expression of CD40L; type: cell-based, human
Procedure, shortened: as §2

[16] = target: T1, KV1.3; type: cell-based
Procedure, shortened: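 PBMCs from healthy donors were cultured 3–6 days in RPMI 1640 with 10% FBS and PHA (2, 5 or 10 µg/ml) to raise KV1.3. Whole-cell currents were evoked by 15-ms pulses to +50 mV from −120 mV every 15 s at 20–25°C, with gravity perfusion. Remaining current fraction was peak I/I0 at equilibrium block. Points (3–5 records each) were Hill-fitted for Kd and H. Perfusion control was 10 mM TEA+; wash-out used toxin-free solution.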

[17] = tested on: KV channels; settings: ref Bartok et al., 2014, cited from earlier work
[18] = tested on: CD4^+ TEM lymphocytes; assay: Cell viability, Zombie NIR flow cytometry; type: cell-based, human; settings: 24 h culture, 1.5 μM Cm28 or 50 nM rMgTx, quiescent or TCR-activated cells, three independent experiments
[19] = 1.5 µM Cm28, anti-CD3–activated, 24 h
[20] = US + Cm28 (1.5 µM), not exposed to anti-CD3
[21] = 5 nM rMgTx, 30 min pre-incubation, 24 h anti-CD3 stimulation, decreased to

## CC(C)[C@@H]1NC(=O)[C@@H]2CSSC[C@H](NC(=O)[C@@H](N)CCCCN)C(=O)N[C@@H](CCCNC(=N)N)C(=O)N[C@@H](CCC(=O)O)C(=O)N[C@H]3CSSC[C@H](NC(=O)[C@H](CCCCN)NC(=O)CNC(=O)[C@H](CC(N)=O)NC1=O)C(=O)N[C@@H](C(C)C)C(=O)N[C@H](C(=O)N1CCC[C@H]1C(=O)N[C@@H](C)C(=O)O)CSSC[C@H](NC(=O)[C@H](CO)NC(=O)[C@@H]1CCCN1C(=O)[C@H](CO)NC(=O)[C@H]([C@@H](C)O)NC(=O)[C@H](CC(N)=O)NC(=O)CNC3=O)C(=O)N[C@@H](Cc1ccc(O)cc1)C(=O)N[C@@H](Cc1ccccc1)C(=O)N[C@@H](CO)C(=O)NCC(=O)N[C@@H](CC(N)=O)C(=O)N2 [Cm28] (H-KCRECGNTSPSCYFSGNCVNGKCVCPA-OH; disulfide 2-18, 5-23, 12-25; N-terminus assumed)
[1]
  inhibition of hHV1: did not inhibit
[2]
  koff: 0.0028 ± 0.000215 s⁻¹
  kon: 1.3e+06 M⁻¹ s⁻¹
[3]
  cytotoxicity (LDH): < 1%
[4]
  inhibition of KV1.5: did not inhibit
[5]
  koff: 0.0013 s⁻¹
  kon: 1.1e+06 M⁻¹ s⁻¹
[6]
  inhibition of NaV1.4: did not inhibit
[7]
  inhibition of NaV1.5: did not inhibit
[8]
  inhibition of KV11.1: did not inhibit
[9]
  inhibition of KCa3.1: did not inhibit
[10]; [19]
  IL2R expression in activated cells: strongly inhibited; also recorded: significantly reduced
[10]; [20]
  IL2R expression in unstimulated cells: no change
[11]; KV1.2, Hill fit of dose-response, n = 3–5
  Hill coefficient (H): 1.04
[11]; wash-out with toxin-free solution after 2 nM Cm28, took several minutes
  recovery from block, % of control current: ~85%
[12]
  inhibition of KCa1.1: did not inhibit
[13]
  shift in G-V curve / activation threshold: did not introduce any substantial shift in the G-V curve of KV1.2
[14]; 150 nM Cm28, equilibrium block
  reduction of KV1.1 current: ~27%
[14]; compared with KV1.2 and KV1.3
  fold less affinity for KV1.1 (vs KV1.2 and KV1.3): ~400 fold
[14]; text of Discussion, high concentration ∼100× of Kd for KV1.3
  inhibition of KV1.1: did not inhibit
[15]; [19]
  CD40L expression in activated cells: strongly inhibited; also recorded: significantly reduced
[15]; [20]
  CD40L expression in unstimulated cells: no change
[16]; KV1.3, Hill fit of dose-response, n = 3–5
  Hill coefficient (H): 0.93
[16]; read-out: inhibition of current at block equilibrium
  inhibition at 0.002 µM: ~58%
[16]; wash-out with toxin-free solution after 2 nM Cm28
  time for 90% recovery from block: 10 min

## [N-]=[N+]=[N-].[Na+] [NaN3, sodium azide]
[3]; 50 mM NaN3
  cytotoxicity (LDH), positive control: 15%

## CC[N+](CC)(CC)CC.[Cl-] [TEA^+, reference compound]
[16]; 10 mM TEA^+, KV1.3
  inhibition in peak current, perfusion control: ~50%

## ChTx [reference compound]
[17]
  block of KV1.x channel subtypes: blocks more than one KV1.x channel subtypes with high affinity
[11]; 14 nM ChTx, KV1.2
  inhibition in peak current, perfusion control: ~50%

## MgTx (TIINVKCTSPKQCLPPCKAQFGQSAGAKCMNGKCKCYPH; UniProt P40755 1-39, looked up)
[17]
  block of KV1.x channel subtypes: blocks more than one KV1.x channel subtypes with high affinity
[17]; listed as margatoxin
  block of KV1.x channel subtypes: blocks different KV channels

## rMgTx (TIINVKCTSPKQCLPPCKAQFGQSAGAKCMNGKCKCYPH; ends and bridges not checked; cysteine pairing not given here; UniProt P40755 1-39, looked up) [reference compound]
[3]
  cytotoxicity (LDH): < 2%
[18]
  viable cells: ≥ 90%
[10]; [21]
  IL2R expression, normalized to stimulated non-treated control: ~48%
[15]; [21]
  CD40L expression, normalized to stimulated non-treated control: ~51%
